The values below come from ChEMBL document CHEMBL2069238, “Discovery of potent and selective rhodanine type IKKβ inhibitors by hit-to-lead strategy” (Bioorg Med Chem Lett, 2012).

For the first test, the target named is T1, Inhibitor of nuclear factor kappa-B kinase subunit beta (Homo sapiens) (UniProt O14920).
T1 sequence (whole entry): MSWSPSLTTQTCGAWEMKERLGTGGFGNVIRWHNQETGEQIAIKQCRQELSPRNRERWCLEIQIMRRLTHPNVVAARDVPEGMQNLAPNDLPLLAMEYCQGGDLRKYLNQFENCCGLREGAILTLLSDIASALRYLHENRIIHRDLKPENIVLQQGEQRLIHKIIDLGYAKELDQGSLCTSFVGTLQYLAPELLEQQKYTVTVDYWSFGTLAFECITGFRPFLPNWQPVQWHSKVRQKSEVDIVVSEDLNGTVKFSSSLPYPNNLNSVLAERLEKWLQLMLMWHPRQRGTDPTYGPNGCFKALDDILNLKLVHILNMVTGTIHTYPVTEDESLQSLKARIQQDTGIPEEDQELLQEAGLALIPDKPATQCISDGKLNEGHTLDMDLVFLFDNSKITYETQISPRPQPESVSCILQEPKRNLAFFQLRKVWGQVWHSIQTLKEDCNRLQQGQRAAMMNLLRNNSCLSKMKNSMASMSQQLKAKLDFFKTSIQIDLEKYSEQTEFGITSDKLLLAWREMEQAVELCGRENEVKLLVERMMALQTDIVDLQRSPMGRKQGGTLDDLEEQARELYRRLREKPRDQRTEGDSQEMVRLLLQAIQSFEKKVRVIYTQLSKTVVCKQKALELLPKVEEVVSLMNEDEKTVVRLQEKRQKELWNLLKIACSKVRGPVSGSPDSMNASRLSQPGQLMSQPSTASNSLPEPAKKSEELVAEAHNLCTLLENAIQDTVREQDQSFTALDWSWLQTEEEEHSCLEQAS
The test is described as follows: Inhibition of IKKbeta using 5FAM-GRHDSGLDSMK-NH2 as substrate at 10 uM incubated for 10 mins prior to substrate addition by IMAP-TR-FRET assay. (In general: TR-FRET usually uses a lanthanide donor and a delayed reading to cut background.)
In general, inhibition refers to the change of the read-out against control, counted positive when it falls. Regarding `CN1CCN(CCCOc2ccc(N3C(=O)/C(=C/c4ccc(Oc5ccccc5C(N)=O)cc4)SC3=S)cc2)CC1`, the inhibition amounted to 52.7%.

The molecule `CCN(CC)CCCOc1ccc(N2C(=O)/C(=C/C=C/c3ccc(N(C)C)cc3)SC2=S)cc1` had an inhibition of 28.1%.

In turn, `CCN(CC)CCCOc1ccc(N2C(=O)/C(=C/c3ccc(O)cc3)SC2=S)cc1` displayed an inhibition of 56%.

On to `NC(=O)c1cccc(Oc2ccc(/C=C3\SC(=S)N(c4ccc(OCCCN5CCCCC5)cc4)C3=O)cc2)c1`, for which the inhibition was determined as 83%.

On to `CN1CCN(CCCCOc2ccc(N3C(=O)/C(=C/c4ccc(Oc5ccc(C(N)=O)cc5)cc4)SC3=S)cc2)CC1`, for which the inhibition worked out at 90.4%.

On to `CCN(CC)CCCOc1ccc(N2C(=O)/C(=C/c3ccc(C(N)=O)cc3)SC2=S)cc1`, for which the inhibition worked out at 15.5%.

For `CCN(CC)CCCOc1ccc(N2C(=O)/C(=C/c3ccc(Oc4ccc(Cl)cc4)cc3)SC2=S)cc1`, the inhibition amounted to 36.5%.

Turning to `CCN(CC)CCOc1ccc(N2C(=O)/C(=C/c3ccc(Oc4cccc(C(N)=O)c4)cc3)SC2=S)cc1`, the inhibition is 17.1%.

Molecule `NC(=O)c1ccccc1Oc1ccc(/C=C2\SC(=S)N(c3ccc(OCCCN4CCCC4)cc3)C2=O)cc1` registered an inhibition of 21.3%.

`CCN(CC)CCCOc1ccc(N2C(=O)/C(=C/C=C(c3ccccc3)c3ccccc3)SC2=S)cc1` had an inhibition of 52.6%.

`CCN(CC)CCCOc1ccc(N2C(=O)/C(=C/c3ccc(Cl)c(Cl)c3)SC2=S)cc1` showed an inhibition of 61.8%.

`CCN(CC)CCCOc1ccc(N2C(=O)/C(=C/c3ccncc3)SC2=S)cc1`: the inhibition turned out to be 3.2%.

In turn, `NC(=O)c1cccc(Oc2ccc(/C=C3\SC(=S)N(c4ccc(OCCCN5CCCC5)cc4)C3=O)cc2)c1` gave an inhibition of 57.3%.

`N#Cc1c(C2CCCNC2)cc(-c2ccccc2O)nc1N` (configuration not stated) yielded an inhibition of 88.7%.

In another test the target is T2, Inhibitor of nuclear factor kappa-B kinase subunit beta (Homo sapiens, UniProt O14920).
T2 sequence (O14920 whole entry): T1 sequence (whole entry)
The test can be described thus: Inhibition of IKKbeta using 5FAM-GRHDSGLDSMK-NH2 as substrate incubated for 10 mins prior to substrate addition by IMAP-TR-FRET assay.
Broadly, the IC50 is the concentration at which inhibition is half-maximal. On to `CN1CCN(CCCOc2ccc(N3C(=O)/C(=C/c4ccc(Oc5ccccc5C(N)=O)cc4)SC3=S)cc2)CC1`, for which 8.5 µM corresponded to half-maximal inhibition (IC50).

The molecule `CCN(CC)CCCOc1ccc(N2C(=O)/C(=C/c3ccc(O)cc3)SC2=S)cc1` showed an IC50 of 23.6 µM.

Consider `NC(=O)c1cccc(Oc2ccc(/C=C3\SC(=S)N(c4ccc(OCCCN5CCCCC5)cc4)C3=O)cc2)c1`, for which the IC50 is 6.3 µM.

With `CN1CCN(CCCCOc2ccc(N3C(=O)/C(=C/c4ccc(Oc5ccc(C(N)=O)cc5)cc4)SC3=S)cc2)CC1`, 0.23 µM corresponded to half-maximal inhibition (IC50).

With `CCN(CC)CCCOc1ccc(N2C(=O)/C(=C/c3ccc(Oc4ccc(Cl)cc4)cc3)SC2=S)cc1`, half-maximal inhibition (IC50) required 15.6 µM.

`CCN(CC)CCCOc1ccc(N2C(=O)/C(=C/C=C(c3ccccc3)c3ccccc3)SC2=S)cc1` registered an IC50 of 14.1 µM.

`CCN(CC)CCCOc1ccc(N2C(=O)/C(=C/c3ccc(Cl)c(Cl)c3)SC2=S)cc1` came in with an IC50 of 9.3 µM.

The molecule `NC(=O)c1cccc(Oc2ccc(/C=C3\SC(=S)N(c4ccc(OCCCN5CCCC5)cc4)C3=O)cc2)c1` gave an IC50 of 6.3 µM.

In the case of `N#Cc1c(C2CCCNC2)cc(-c2ccccc2O)nc1N` (configuration not stated), half-maximal inhibition (IC50) required 0.17 µM.

The target of a further test is T1, Inhibitor of nuclear factor kappa-B kinase subunit beta (Homo sapiens). The test is described as follows: Inhibition of IKKbeta in human HeLa cells assessed as inhibition of TPA-induced NFkappaB activation at 10 uM incubated for 1 hr prior to TPA-challenge measured after 8 hrs by luciferase reporter gene assay. The class given is cell-based. The procedure, abridged:
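HeLa cells transfected with an NF-κB luciferase reporter plasmid, pre-treated with inhibitor for 1 h, then stimulated with TPA (50 ng/mL) for 8 h. Luciferase activity normalized to protein content of each extract, expressed as relative luciferase units per mg versus non-treated cells; n = 3.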
A general note: Reporter assays use an easily measured gene product as a stand-in for the process of interest.
For `CN1CCN(CCCOc2ccc(N3C(=O)/C(=C/c4ccc(Oc5ccccc5C(N)=O)cc4)SC3=S)cc2)CC1`, the inhibition is 42.4%.

For the molecule `NC(=O)c1cccc(Oc2ccc(/C=C3\SC(=S)N(c4ccc(OCCCN5CCCCC5)cc4)C3=O)cc2)c1`, the inhibition came to 42.1%.

Regarding `CCN(CC)CCCOc1ccc(N2C(=O)/C(=C/c3ccc(Oc4ccc(Cl)cc4)cc3)SC2=S)cc1`, the inhibition stood at 71.4%.

Turning to `CCN(CC)CCOc1ccc(N2C(=O)/C(=C/c3ccc(Oc4cccc(C(N)=O)c4)cc3)SC2=S)cc1`, the inhibition was 57%.

Regarding `NC(=O)c1cccc(Oc2ccc(/C=C3\SC(=S)N(c4ccc(OCCCN5CCCC5)cc4)C3=O)cc2)c1`, the inhibition is 57%.

In the case of `N#Cc1c(C2CCCNC2)cc(-c2ccccc2O)nc1N` (configuration not stated), the inhibition turned out to be 73.9%.

For a further test, the target named is T3, Inhibitor of nuclear factor kappa-B kinase subunit beta (Mus musculus, UniProt O88351).
T3 sequence (O88351 whole entry): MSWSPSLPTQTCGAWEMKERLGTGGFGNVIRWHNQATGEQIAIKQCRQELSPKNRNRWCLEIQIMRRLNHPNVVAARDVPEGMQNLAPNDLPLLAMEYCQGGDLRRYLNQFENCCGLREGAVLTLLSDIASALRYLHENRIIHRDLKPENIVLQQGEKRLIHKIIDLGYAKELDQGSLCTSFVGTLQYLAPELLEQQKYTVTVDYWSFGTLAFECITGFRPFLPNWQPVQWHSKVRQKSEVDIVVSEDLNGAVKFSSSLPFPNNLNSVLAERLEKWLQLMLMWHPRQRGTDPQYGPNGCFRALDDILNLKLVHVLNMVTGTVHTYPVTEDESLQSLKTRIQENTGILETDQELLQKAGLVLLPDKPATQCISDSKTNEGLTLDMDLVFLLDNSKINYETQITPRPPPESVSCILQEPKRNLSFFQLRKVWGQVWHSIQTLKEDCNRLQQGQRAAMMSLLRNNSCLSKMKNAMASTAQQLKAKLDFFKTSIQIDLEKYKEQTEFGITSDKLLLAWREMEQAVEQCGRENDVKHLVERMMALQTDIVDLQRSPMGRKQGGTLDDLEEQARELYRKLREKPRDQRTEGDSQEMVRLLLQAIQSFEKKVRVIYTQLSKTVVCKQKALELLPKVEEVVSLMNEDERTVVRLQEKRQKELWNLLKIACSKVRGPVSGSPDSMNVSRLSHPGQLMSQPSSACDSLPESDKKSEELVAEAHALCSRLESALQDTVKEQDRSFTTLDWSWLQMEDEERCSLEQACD
The test is described as follows: Inhibition of IKKbeta in mouse CIA model splenocytes assessed as inhibition of TNFalpha production after 72 hrs by ELISA. The class given is cell-based. In outline:
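Spleens from collagen type II-immunized mice were taken 8 weeks after primary immunization. Red cells were lysed with 0.83% ammonium chloride, and cells were strained and resuspended in RPMI 1640 at 1 × 10^6 cells/well, then exposed to inhibitor for 72 h. Supernatant TNFα was measured by sandwich ELISA with an alkaline phosphatase chromogenic read at 405 nm, quantified against a recombinant murine TNFα standard curve.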
Regarding `CN1CCN(CCCOc2ccc(N3C(=O)/C(=C/c4ccc(Oc5ccccc5C(N)=O)cc4)SC3=S)cc2)CC1`, the IC50 turned out to be 12 µM.

For `NC(=O)c1cccc(Oc2ccc(/C=C3\SC(=S)N(c4ccc(OCCCN5CCCCC5)cc4)C3=O)cc2)c1`, the IC50 came to 30 µM.

Consider `CN1CCN(CCCCOc2ccc(N3C(=O)/C(=C/c4ccc(Oc5ccc(C(N)=O)cc5)cc4)SC3=S)cc2)CC1`, for which the IC50 was 4 µM.

As for `CCN(CC)CCCOc1ccc(N2C(=O)/C(=C/c3ccc(Oc4ccc(Cl)cc4)cc3)SC2=S)cc1`, the IC50 was determined as 13 µM.

Consider `CCN(CC)CCOc1ccc(N2C(=O)/C(=C/c3ccc(Oc4cccc(C(N)=O)c4)cc3)SC2=S)cc1`, for which the 50% inhibitory concentration (IC50) was 7 µM.

As to `NC(=O)c1cccc(Oc2ccc(/C=C3\SC(=S)N(c4ccc(OCCCN5CCCC5)cc4)C3=O)cc2)c1`, the IC50 worked out at 7 µM.

`N#Cc1c(C2CCCNC2)cc(-c2ccccc2O)nc1N` (configuration not stated): the IC50 stood at 1.8 µM.

The next test addresses T4, Inhibitor of nuclear factor kappa-B kinase subunit alpha (Homo sapiens, UniProt O15111).
T4 sequence (O15111 whole entry): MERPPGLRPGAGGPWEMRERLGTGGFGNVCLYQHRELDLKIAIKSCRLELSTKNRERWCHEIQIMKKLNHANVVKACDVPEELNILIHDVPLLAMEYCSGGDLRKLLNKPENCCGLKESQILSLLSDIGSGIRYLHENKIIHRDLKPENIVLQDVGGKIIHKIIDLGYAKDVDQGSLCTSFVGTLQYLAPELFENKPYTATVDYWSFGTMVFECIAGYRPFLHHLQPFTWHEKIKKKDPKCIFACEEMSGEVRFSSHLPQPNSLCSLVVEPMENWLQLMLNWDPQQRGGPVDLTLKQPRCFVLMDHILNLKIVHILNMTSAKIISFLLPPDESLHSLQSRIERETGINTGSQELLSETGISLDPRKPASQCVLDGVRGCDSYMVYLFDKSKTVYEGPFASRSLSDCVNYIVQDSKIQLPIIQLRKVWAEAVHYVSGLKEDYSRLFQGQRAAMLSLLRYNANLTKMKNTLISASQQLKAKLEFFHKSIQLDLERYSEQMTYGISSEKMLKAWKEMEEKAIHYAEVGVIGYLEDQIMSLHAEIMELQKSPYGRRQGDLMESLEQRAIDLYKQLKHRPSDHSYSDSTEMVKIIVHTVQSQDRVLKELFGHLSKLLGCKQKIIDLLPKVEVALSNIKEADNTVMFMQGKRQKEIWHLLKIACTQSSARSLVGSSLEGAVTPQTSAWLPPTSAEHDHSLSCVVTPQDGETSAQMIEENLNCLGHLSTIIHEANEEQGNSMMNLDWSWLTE
The test can be described thus: Inhibition of IKKalpha.
As for `N#Cc1c(C2CCCNC2)cc(-c2ccccc2O)nc1N` (configuration not stated), half-maximal inhibition (IC50) required 0.64 µM.
